For test [1], the target named is T1, Sortase A (Staphylococcus aureus, UniProt Q9S446).
T1 sequence (Q9S446 whole entry): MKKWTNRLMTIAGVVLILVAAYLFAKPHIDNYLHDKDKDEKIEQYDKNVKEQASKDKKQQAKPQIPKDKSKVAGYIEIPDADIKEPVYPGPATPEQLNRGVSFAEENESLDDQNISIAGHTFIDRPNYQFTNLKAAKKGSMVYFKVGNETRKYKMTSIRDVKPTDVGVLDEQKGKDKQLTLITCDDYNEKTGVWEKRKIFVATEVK
Nature of the test: Inhibition of Staphylococcus aureus His6-biotinylated SrtA expressed in Escherichia coli XL1-blue using Dabcyl-LPETG-Edans as substrate assessed as residual activity by fluorescence assay. The gist of the method:
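(His)6-SrtA26−206 from E. coli XL1-blue, purified by Ni affinity and gel filtration. Enzyme at 2.5 μM incubated with varied peptide concentrations (up to 300 μM). Residual activity measured with 20 μM Dabcyl-LPETG-Edans and 200 μM triglycine in 50 mM Tris-Cl pH 7.4, 150 mM NaCl, 5 mM CaCl2, 0.1% BSA, 37 °C. Fluorescence read at ex 350/em 480 nm. Ki from Supporting Information equations; at least three measurements.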

Test [2] deals with T1, Sortase A. Nature of the test: Binding affinity to Staphylococcus aureus His6-biotinylated SrtA expressed in Escherichia coli XL1-blue using fluorescein-tagged compound after 15 mins by fluorescence polarization. In a few lines: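 Serial dilutions of SrtA mixed with 200 nM fluorescein-labeled bicyclic peptide in 50 mM Tris-Cl pH 7.4, 150 mM NaCl, 5 mM CaCl2; 15 min at room temperature. Fluorescence polarization read at 485 nm excitation / 535 nm emission. Kd obtained by nonlinear regression of polarization against total SrtA concentration.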
(Fluorescence polarisation rises when a labelled molecule tumbles more slowly, as on binding a larger partner.)

The target of test [3] is Urokinase-type plasminogen activator (Homo sapiens, UniProt P00749). The test can be described thus: Inhibition of human uPA using fluorogenic Z-Gly-Gly-Arg-AMC as substrate.
The nature of test [4]: Inhibition of recombinant Staphylococcus aureus SrtA N24 deletion mutant by using abz-LPATG-dnp as substrate.
Test [5] addresses T2, Sortase A (Staphylococcus aureus) (UniProt Q9S446).
T2 sequence (whole entry): T1 sequence (Q9S446 whole entry)
Nature of the test: (§1) Inhibition of SrtA-mediated incorporation of Fluo-GSLPETGGS substrate to cell wall of Staphylococcus aureus Newman after 24 hrs by fluorescence assay. To be noted: Staphylococcus aureus subsp. aureus str. Newman.

The target in test [6] is T1, Sortase A. Described as §1. Also on record: species or system Staphylococcus aureus subsp. aureus str. Newman.
Test [7] deals with Staphylococcus aureus. Nature of the test: Induction of Fluo-GSLPETGGS substrate transfer to cell wall of SrtA knockout Staphylococcus aureus SKM12 at 1 mM after 24 hrs by fluorescence assay. The test is classed as functional.

Molecules are shown by their SMILES. The source made the active and inactive calls. No cut-off for these calls is given here. *1 amine or outer side, *2 acyl side, *3 side chain or, on linkers, in order; H or OH if unused. Where a SMILES comes first, the peptide text is derived from it. Bridges are numbered along the chain shown (N, C = ends). TBMB = c1c(C[*:1])cc(C[*:3])cc1C[*:2]

For the compound `CC(C)C[C@@H]1NC(=O)[C@H](CCC(N)=O)NC(=O)[C@@H]2CCCN2C(=O)[C@@H](NC(=O)[C@H](C)N)CSCc2cc3cc(c2)CSC[C@H](NC(=O)[C@@H]2CCCN2C(=O)[C@@H]2CCCN2C1=O)C(=O)N[C@@H](CCCNC(=N)N)NC(=O)[C@H](C(C)C)NC(=O)[C@H](CO)C(=O)N[C@H](C(=O)NCC(N)=O)CSC3`, in test [1], the Ki came out at 4.3 µM. In test [2], this compound gave a Kd of 8.8 µM.
Turning to `CC(C)[C@@H]1NC(=O)[C@H](CCC(=O)O)NC(=O)[C@H](Cc2ccc(O)cc2)NC(=O)[C@H](CCCNC(=N)N)NC(=O)[C@@H](CO)NC(=O)[C@H](NC(=O)[C@H](C)N)CSCc2cc3cc(c2)CSC[C@@H](C(=O)NCC(N)=O)NC(=O)[C@@H](C)NC(=O)[C@H](CO)NC(=O)CNC(=O)[C@H](CCCNC(=N)N)NC(=O)CNC(=O)[C@H](CCCNC(=N)N)NC(=O)[C@H](CSC3)NC(=O)[C@H](CC(=O)O)NC1=O`, the Ki in test [3] is 0.053 µM.
For `O=S(=O)(O)c1cccc(-c2nn3c(-c4ccncc4)nnc3s2)c1`, the IC50 in test [4] worked out at 9.3 µM.
Regarding `CC(C)C[C@@H]1NC(=O)[C@H](CCC(N)=O)NC(=O)[C@@H]2CCCN2C(=O)[C@@H]2CSCc3cc(cc(c3)CSC[C@@H](C(=O)NCC(=O)O)NC(=O)[C@@H]3CCCN3C(=O)[C@@H]3CCCN3C1=O)CSC[C@H](NC(=O)[C@H](C)N)C(=O)N[C@@H](Cc1c[nH]cn1)C(=O)N[C@@H](CO)C(=O)N[C@@H](CCCNC(=N)N)C(=O)N2` (H-ACHSRCPQLPPCG-OH; linker 2-6-12 via TBMB), in test [1], the inhibitory constant (Ki) worked out at 1.1 µM. Further, the inhibition result in test [5] is “Dose-dependent effect”. Further, the IC50 in test [6] amounted to 167 µM. In test [7], the result was Active.
On to `CC(C)C[C@@H]1NC(=O)[C@H](CCC(N)=O)NC(=O)[C@@H]2CCCN2C(=O)[C@@H]2CSCc3cc(cc(c3)CSC[C@@H](C(=O)NCC(N)=O)NC(=O)[C@@H]3CCCN3C(=O)[C@@H]3CCCN3C1=O)CSC[C@H](NC(=O)[C@H](C)N)C(=O)N[C@@H]([C@@H](C)O)C(=O)N[C@@H](CCC(N)=O)C(=O)N[C@@H](CCCNC(=N)N)C(=O)N2` (H-ACTQRCPQLPPCG-NH2; linker 2-6-12 via TBMB), for which the Ki in test [1] stood at 2.4 µM. Further, the Kd in test [2] is 1.5 µM.

As usually defined, the Ki is a measure of affinity in units of concentration, obtained from inhibition or displacement. By Kd is commonly meant a measure of binding affinity in units of concentration. Read a high Kd as lower affinity. By IC50 is commonly meant the midpoint of a concentration-inhibition curve.
